For assay [1], the species on record is Cavia porcellus. Briefly: Intrinsic activity at muscarinic M4 receptor in guinea pig lung assessed as inhibition of electrically-stimulated muscle contraction relative to bathanecol. The procedure, abridged:
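Male guinea pig peripheral lung strips (15 × 2 × 2 mm) from lower lobe, 0.3 g resting tension, 37 °C, Krebs-Henseleit with carbogen; 45 min equilibration, isometric contractions. Cumulative agonist concentration-response curves; pD2 by linear regression; intrinsic activity relative to bethanechol maximum; means ± SEM of four to six experiments.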

For assay [2], the target named is Muscarinic acetylcholine receptor M3 (Cavia porcellus) (UniProt Q8VH26). Briefly: Agonist activity at muscarinic M3 receptor in guinea pig ileum assessed as inhibition of electrically-stimulated muscle contraction. It counts as functional, tissue-based. The procedure, abridged: (§1)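 Male guinea pig (250-350 g, fasted 24 h) ileal segments 2-3 cm, 1.0 g tension, 37 °C, Krebs-Henseleit with carbogen; 45 min equilibration, isometric contractions. Cumulative agonist concentration-response curves; pD2 by linear regression; intrinsic activity relative to bethanechol maximum; means ± SEM of four to six experiments.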

For assay [3] the target is unchanged. Briefly: Intrinsic activity at muscarinic M3 receptor in guinea pig ileum assessed as inhibition of electrically-stimulated muscle contraction relative to bathanecol. It counts as tissue-based. The procedure, abridged: as §1
Assay [4] in a line: Selectivity ratio of pD2 for guinea pig muscarinic M3 receptor to pD2 for rabbit M1 receptor.
Assay [5] addresses Muscarinic acetylcholine receptor M3 (Homo sapiens, UniProt P20309). In words: Displacement of [3H]NMS from human muscarinic M3 receptor expressed in CHO cells by microplate scintillation counting. It counts as cell-based.
The species entered for assay [6] is Oryctolagus cuniculus. In words: Antagonist activity at muscarinic M1 receptor in New Zealand White rabbit vas deferens assessed as effect on muscle contraction up to 30 uM. It counts as functional, tissue-based.
Assay [7] is described as follows: Agonist activity at muscarinic M2 receptor in guinea pig atrium assessed as inhibition of electrically-stimulated muscle contraction. It counts as functional, Cavia porcellus, Cardiac atrium.
Assay [8] concerns the target T1, Muscarinic acetylcholine receptor M1 (Homo sapiens, UniProt P11229).
T1 sequence (P11229 whole entry): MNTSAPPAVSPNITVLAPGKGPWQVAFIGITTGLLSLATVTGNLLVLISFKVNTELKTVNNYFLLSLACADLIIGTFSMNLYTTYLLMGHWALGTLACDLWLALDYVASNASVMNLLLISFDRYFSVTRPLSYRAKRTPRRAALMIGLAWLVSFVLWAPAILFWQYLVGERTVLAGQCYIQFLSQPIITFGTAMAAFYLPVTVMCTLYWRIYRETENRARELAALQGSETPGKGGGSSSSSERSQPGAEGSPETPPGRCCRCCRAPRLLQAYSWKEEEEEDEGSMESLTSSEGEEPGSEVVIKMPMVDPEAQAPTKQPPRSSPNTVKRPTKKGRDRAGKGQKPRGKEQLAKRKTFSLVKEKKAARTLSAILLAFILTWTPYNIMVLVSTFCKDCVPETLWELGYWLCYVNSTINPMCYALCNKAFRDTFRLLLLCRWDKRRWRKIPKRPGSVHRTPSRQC
Briefly: Displacement of [3H]NMS from human muscarinic M1 receptor expressed in CHO cells by microplate scintillation counting. It counts as cell-based.

The target of assay [9] is T2, Muscarinic acetylcholine receptor M4 (Homo sapiens, UniProt P08173).
T2 sequence (P08173 whole entry): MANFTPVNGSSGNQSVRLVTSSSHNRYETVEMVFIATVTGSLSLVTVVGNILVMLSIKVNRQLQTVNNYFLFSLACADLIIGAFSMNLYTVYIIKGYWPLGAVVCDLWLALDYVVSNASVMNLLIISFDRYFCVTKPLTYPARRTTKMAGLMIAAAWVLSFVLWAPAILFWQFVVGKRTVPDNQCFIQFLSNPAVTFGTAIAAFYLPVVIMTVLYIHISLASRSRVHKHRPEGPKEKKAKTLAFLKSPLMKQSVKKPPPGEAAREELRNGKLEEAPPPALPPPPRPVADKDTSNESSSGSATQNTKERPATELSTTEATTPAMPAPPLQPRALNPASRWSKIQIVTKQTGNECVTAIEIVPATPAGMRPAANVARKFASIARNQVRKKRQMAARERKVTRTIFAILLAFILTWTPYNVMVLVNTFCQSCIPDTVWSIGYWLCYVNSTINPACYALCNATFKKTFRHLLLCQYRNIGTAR
In words: Displacement of [3H]NMS from human muscarinic M4 receptor expressed in CHO cells by microplate scintillation counting. It counts as cell-based.

Assay [10] is filed under the species Oryctolagus cuniculus. In words: Agonist activity at muscarinic M1 receptor in New Zealand White rabbit vas deferens assessed as inhibition of electrically-stimulated muscle contraction. The format is functional. The procedure, abridged: (§2)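 Prostatic portion of male-free-listed New Zealand white rabbit (3.0-3.5 kg, fasted 24 h) vas deferens in modified Krebs, 31 °C, 95% O2-5% CO2; 45 min stabilisation, field stimulation 2 Hz, 5 ms, 5 V; isometric recording. Cumulative concentration-response curves; pD2 by linear regression; intrinsic activity as fraction of McN-A-343 maximum; means ± SEM of four to six experiments.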

For assay [11], the species on record is Cavia porcellus. Briefly: Selectivity ratio of pD2 for guinea pig muscarinic M3 receptor to pD2 for guinea pig muscarinic M4 receptor.
The nature of assay [12]: Agonist activity at muscarinic M4 receptor in guinea pig lung assessed as inhibition of electrically-stimulated muscle contraction. The format is functional, Cavia porcellus.
The species named for assay [13] is Cavia porcellus. Briefly: Selectivity ratio of pD2 for guinea pig muscarinic M3 receptor to pD2 for guinea pig muscarinic M2 receptor.
Assay [14] is filed under the species Cavia porcellus. Briefly: Intrinsic activity at muscarinic M2 receptor in guinea pig atrium assessed as inhibition of electrically-stimulated muscle contraction relative to bathanecol. The format is tissue-based. To be noted: Cardiac atrium.
The target of assay [15] is T3, Muscarinic acetylcholine receptor M2 (Homo sapiens, UniProt P08172).
T3 sequence (P08172 whole entry): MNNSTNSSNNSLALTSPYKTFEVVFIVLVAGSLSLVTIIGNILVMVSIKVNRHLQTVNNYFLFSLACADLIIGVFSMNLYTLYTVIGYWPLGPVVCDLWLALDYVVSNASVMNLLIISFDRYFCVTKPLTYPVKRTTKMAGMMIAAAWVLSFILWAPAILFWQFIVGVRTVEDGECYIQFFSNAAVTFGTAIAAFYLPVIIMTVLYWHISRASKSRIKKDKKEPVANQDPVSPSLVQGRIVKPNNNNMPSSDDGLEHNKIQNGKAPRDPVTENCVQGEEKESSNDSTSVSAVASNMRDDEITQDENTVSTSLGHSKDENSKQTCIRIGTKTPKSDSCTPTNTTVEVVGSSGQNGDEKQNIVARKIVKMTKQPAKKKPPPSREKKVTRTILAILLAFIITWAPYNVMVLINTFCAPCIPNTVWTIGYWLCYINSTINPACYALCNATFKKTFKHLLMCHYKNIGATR
Briefly: Displacement of [3H]NMS from human muscarinic M2 receptor expressed in CHO cells by microplate scintillation counting. It counts as cell-based.

For assay [16], the target named is T4, Muscarinic acetylcholine receptor M5 (Homo sapiens, UniProt P08912).
T4 sequence (P08912 whole entry): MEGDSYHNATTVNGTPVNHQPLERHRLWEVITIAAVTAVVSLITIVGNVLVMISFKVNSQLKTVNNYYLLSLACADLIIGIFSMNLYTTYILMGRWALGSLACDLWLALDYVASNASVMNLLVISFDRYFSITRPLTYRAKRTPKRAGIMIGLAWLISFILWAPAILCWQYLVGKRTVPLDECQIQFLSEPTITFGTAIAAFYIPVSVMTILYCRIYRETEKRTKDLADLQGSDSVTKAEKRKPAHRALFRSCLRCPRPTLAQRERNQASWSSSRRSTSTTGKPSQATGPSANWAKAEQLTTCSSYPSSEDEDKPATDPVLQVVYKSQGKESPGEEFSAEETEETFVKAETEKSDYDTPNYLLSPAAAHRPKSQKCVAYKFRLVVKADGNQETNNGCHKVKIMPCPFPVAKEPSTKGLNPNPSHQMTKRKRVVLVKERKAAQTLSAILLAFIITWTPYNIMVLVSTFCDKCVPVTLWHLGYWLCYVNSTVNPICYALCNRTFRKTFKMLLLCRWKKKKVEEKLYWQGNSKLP
Briefly: Displacement of [3H]NMS from human muscarinic M5 receptor expressed in CHO cells by microplate scintillation counting. The format is cell-based.

Assay [17] is filed under the species Cavia porcellus. Briefly: Antagonist activity at muscarinic M2 receptor in guinea pig atrium assessed as effect on muscle contraction up to 10 uM. It counts as functional, tissue-based. To be noted: Cardiac atrium.
Assay [18] in a line: Antagonist activity at muscarinic M4 receptor in guinea pig lung assessed as effect on muscle contraction. The format is functional, Cavia porcellus.
Assay [19] is described as follows: Antagonist activity at muscarinic M1 receptor in New Zealand White rabbit vas deferens assessed as effect on muscle contraction. It counts as functional, Oryctolagus cuniculus.
For assay [20], the species on record is Oryctolagus cuniculus. Briefly: Intrinsic activity at muscarinic M1 receptor in New Zealand White rabbit vas deferens assessed as inhibition of electrically-stimulated muscle contraction relative to McN-A-343. It counts as tissue-based. Summed up:
as §2

For assay [21], the species on record is Cavia porcellus. Briefly: Antagonist activity at muscarinic M4 receptor in guinea pig lung assessed as effect on muscle contraction up to 10 uM. The format is functional.
In assay [22] the target is Muscarinic acetylcholine receptor M3 (Cavia porcellus) (UniProt Q8VH26). To be noted: Ileum.
The species entered for assay [23] is Cavia porcellus. The following applies: Cardiac atrium.
For assay [24], the species on record is Cavia porcellus. In words: Selectivity ratio of pD2 for guinea pig muscarinic M4 receptor to pD2 for guinea pig muscarinic M3 receptor.

Activity calls are given as the source filed them. No cut-off for these calls is given here.

Chain of Muscarinic acetylcholine receptor M3 (Cavia porcellus) (Q8VH26 1-587): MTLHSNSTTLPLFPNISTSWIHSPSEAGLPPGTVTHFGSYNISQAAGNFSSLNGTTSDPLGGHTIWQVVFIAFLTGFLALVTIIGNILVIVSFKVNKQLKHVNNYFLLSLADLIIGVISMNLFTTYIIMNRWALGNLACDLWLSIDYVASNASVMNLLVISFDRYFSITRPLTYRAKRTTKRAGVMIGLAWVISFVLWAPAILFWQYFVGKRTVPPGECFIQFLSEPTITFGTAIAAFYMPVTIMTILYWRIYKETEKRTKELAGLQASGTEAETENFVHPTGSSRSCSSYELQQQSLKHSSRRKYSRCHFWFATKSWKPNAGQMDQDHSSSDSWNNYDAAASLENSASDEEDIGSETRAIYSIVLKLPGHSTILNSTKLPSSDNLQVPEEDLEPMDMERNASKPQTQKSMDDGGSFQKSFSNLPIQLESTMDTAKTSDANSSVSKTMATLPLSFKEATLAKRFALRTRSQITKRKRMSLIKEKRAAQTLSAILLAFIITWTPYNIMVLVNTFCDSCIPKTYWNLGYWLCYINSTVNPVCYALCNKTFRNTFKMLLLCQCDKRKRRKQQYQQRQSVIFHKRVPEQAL
Chain of Muscarinic acetylcholine receptor M3 (P20309 whole entry): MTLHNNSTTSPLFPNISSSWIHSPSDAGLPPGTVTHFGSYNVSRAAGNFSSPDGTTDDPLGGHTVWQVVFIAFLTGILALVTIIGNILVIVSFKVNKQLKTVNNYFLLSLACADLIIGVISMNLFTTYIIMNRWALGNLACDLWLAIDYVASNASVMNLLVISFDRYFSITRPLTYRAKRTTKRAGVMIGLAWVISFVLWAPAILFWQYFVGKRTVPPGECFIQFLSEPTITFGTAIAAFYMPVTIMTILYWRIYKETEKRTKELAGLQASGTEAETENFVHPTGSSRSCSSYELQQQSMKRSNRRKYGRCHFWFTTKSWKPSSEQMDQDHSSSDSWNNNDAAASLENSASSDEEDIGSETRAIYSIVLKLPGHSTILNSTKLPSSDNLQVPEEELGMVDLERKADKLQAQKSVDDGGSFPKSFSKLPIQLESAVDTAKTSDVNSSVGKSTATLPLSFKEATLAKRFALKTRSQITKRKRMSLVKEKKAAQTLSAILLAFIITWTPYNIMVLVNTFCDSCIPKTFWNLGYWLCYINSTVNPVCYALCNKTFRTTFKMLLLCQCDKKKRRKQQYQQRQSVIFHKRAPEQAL

For the molecule `CC1(C)COC[C@@H](C[N+](C)(C)C)O1.[I-]`, the figures for the Intrinsic activity (in the assay filed under Cavia porcellus [1]; in assay [3]; in the assay listed under Cavia porcellus [14]) were 0.18, 1.16 and 0.73, respectively. Besides, the pD2 in assay [2] worked out at 6.94; in assay [7] it was 5.03; in assay [12] it was 4.85. For the same molecule, the Selectivity ratio was > 275 in assay [4], 123 in the assay filed under Cavia porcellus [11] and 81 in the assay listed under Cavia porcellus [13]. Further, the Ki in assay [5] is 21.4 µM; in assay [8] it was 47.9 µM; in [9], 44.7 µM; in assay [15], 18.2 µM; in [16], 28.2 µM. The pKb entry in the assay filed under Oryctolagus cuniculus [6] is “inactive”. Moreover, the pD2 result in the assay filed under Oryctolagus cuniculus [10] was “inactive”.
Regarding `CC1(C)CO[C@H](C[N+](C)(C)C)CO1.[I-]`, the Intrinsic activity in the assay filed under Cavia porcellus [1] was found to be 0.22; in [3] it was 0.68. The pD2 in [2] was found to be 4.91; in assay [12] it was 4.85. Moreover, the pKb result in the assay listed under Cavia porcellus [17] and in the assay filed under Oryctolagus cuniculus [6] was “inactive” each time. The inhibition constant Ki is 77.6 µM in [5]; > 100 µM in assay [8]; > 100 µM in assay [9]; 95.5 µM in [15]; > 100 µM in assay [16]. For the same molecule, in the assay filed under Oryctolagus cuniculus [10], the pD2 entry is “inactive”.
`C[C@H]1OC[C@@H](C[N+](C)(C)C)OC1(C)C.[I-]` (relative stereo): the Intrinsic activity in the assay listed under Cavia porcellus [1] amounted to 0; in assay [3], 0.47. For the same molecule, the pD2 in [2] came to 5.25. The Ki is 16.2 µM in assay [5]; 20 µM in [8]; 25.7 µM in assay [9]; 27.5 µM in assay [15]; 32.4 µM in [16]. Also, in the assay filed under Oryctolagus cuniculus [6], the pKb result was “inactive”. Also, in the assay filed under Oryctolagus cuniculus [10], the pD2 entry was “inactive”. The pKb in [18] is 5.15.
As to `C[C@@H]1O[C@H](C[N+](C)(C)C)COC1(C)C.[I-]` (relative stereo), the values for the pD2 in assay [2] and in [7] were 5.12 and 4.92, respectively. Besides, the figures for the Intrinsic activity (in [3]; in the assay listed under Oryctolagus cuniculus [20]; in the assay listed under Cavia porcellus [14]) were 0.47, 0 and 0.33, respectively. The Ki is 32.4 µM in assay [5]; 67.6 µM in assay [8]; 57.5 µM in [9]; 60.3 µM in assay [15]; 52.5 µM in assay [16]. Moreover, the pKb in assay [19] is reported as 4.61. For the same molecule, the pKb entry in the assay filed under Cavia porcellus [21] is “inactive”.
Consider `C[C@H]1O[C@H](C[N+](C)(C)C)COC1(C)C` (relative stereo), for which the pKb result (in assay [22]; in the assay listed under Cavia porcellus [17]; in the assay filed under Oryctolagus cuniculus [6]; in the assay filed under Cavia porcellus [23]; in the assay filed under Cavia porcellus [21]) was “inactive” in each case. Moreover, the pD2 entry (in assay [2]; in the assay filed under Oryctolagus cuniculus [10]) was “inactive” throughout. In addition, the Ki was 46.8 µM in assay [5]; 95.5 µM in [8]; 87.1 µM in assay [9]; 72.4 µM in [15]; 83.2 µM in [16].
Take `C[C@@H]1OC[C@@H](C[N+](C)(C)C)O[C@H]1C.[I-]` (relative stereo): the Intrinsic activity in the assay listed under Cavia porcellus [1] turned out to be 0.35; in [3] it was 0.88; in the assay filed under Cavia porcellus [14], 0.8. Moreover, the pD2 came to 6.95 in assay [2], 4.93 in [7] and 5.08 in [12]. Moreover, the inhibitory constant (Ki) in [5] was 11 µM; in [8], 24.5 µM; in assay [9], 30.9 µM; in assay [15], 13.8 µM; in assay [16], 15.5 µM. In the assay filed under Oryctolagus cuniculus [6], the pKb result was “inactive”. Besides, in the assay listed under Oryctolagus cuniculus [10], the pD2 result was “inactive”. Further, the Selectivity ratio is 105 in the assay filed under Cavia porcellus [13] and 74 in the assay filed under Cavia porcellus [24].

The values above are taken from ChEMBL document CHEMBL1153096, “Properly substituted 1,4-dioxane nucleus favours the selective M3 muscarinic receptor activation” (Bioorg Med Chem, 2009).
